Here are results for seven molecules from ChEMBL document CHEMBL1136609, “An adjustable release rate linking strategy for cytotoxin-peptide conjugates” (Bioorg Med Chem Lett, 2003).

The species named for series [1] is Rattus norvegicus. Nature of the series: Inhibitory activity against GHRH-stimulated GH release from monolayer cultures of rat pituitary cells. The series is classed as functional, cell-based. The conditions noted are these: Pituitary gland cell. The method in brief: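 Monolayer cultures of rat pituitary cells stimulated with GHRH; agonist potency measured as inhibition of GH release, expressed as IC50.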

A short description of series [2]: Half-life in rat serum. The class given is ADME, organism-based. The method in brief: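 Compounds incubated at 37°C in fresh rat serum; aliquots removed at several time points and analysed by HPLC to estimate half-life.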
In the next series the target is Somatostatin receptor. Description: Cytotoxic activity against human neuroblastoma IMR32 cells which over-express somatostatin receptors. The series is classed as functional, cell-based. The conditions noted are these: imr-32. The method in brief: (§1)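 Human neuroblastoma IMR-32 cells (somatostatin receptor/SSTR2 over-expressing) exposed to a range of compound concentrations for 3 days, in quadruplicate; viability read by MTT assay; IC50 taken from dose-response curves.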

A further series deals with IMR-32. Nature of the series: Cytotoxic activity against human neuroblastoma IMR32 cells. The series is classed as functional, cell-based. The gist of the method: as §1
The species entered for series [3] is Rattus norvegicus. Description: Inhibitory activity against GHRH-stimulated GH release from monolayer cultures of rat pituitary cells; na is not active. The conditions noted are these: pituitary gland cell. The series is classed as functional, cell-based.
The nature of series [4]: Half-life in phosphate buffer. The series is classed as ADME. The gist of the method: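 Incubated in 0.1 M phosphate buffer at 37°C; aliquots taken at various time points and analysed by HPLC to give half-life. The experiment ran for 50 h.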

Turning to `CCCC[C@H](NC(=O)[C@@H](CO)NC(=O)CN(CCCN)C(=O)O[C@]1(CC)C(=O)OCc2c1cc1n(c2=O)Cc2cc3ccccc3nc2-1)C(=O)N[C@H](Cc1ccc(O)cc1)C(=O)N[C@H](CO)C(=O)N[C@@H]1CSSC[C@H](C(=O)N[C@H](C(N)=O)[C@@H](C)O)NC(=O)[C@H]([C@@H](C)O)NC(=O)[C@H](CCCN)NC(=O)[C@@H](Cc2c[nH]c3ccccc23)NC(=O)[C@H](Cc2ccccc2)NC1=O`, the IC50 in the series filed under Rattus norvegicus [1] is 0.26 nM; against Somatostatin receptor it was greater than 1000 nM. The molecule also gave a half-life in series [2] of 72 h.

As for `CCCC[C@H](NC(=O)[C@@H](CO)NC(=O)CN(CCN)C(=O)O[C@]1(CC)C(=O)OCc2c1cc1n(c2=O)Cc2cc3ccccc3nc2-1)C(=O)N[C@H](Cc1ccc(O)cc1)C(=O)N[C@H](CO)C(=O)N[C@@H]1CSSC[C@H](C(=O)N[C@H](C(N)=O)[C@@H](C)O)NC(=O)[C@H]([C@@H](C)O)NC(=O)[C@H](CCCN)NC(=O)[C@@H](Cc2c[nH]c3ccccc23)NC(=O)[C@H](Cc2ccccc2)NC1=O`, the IC50 turned out to be 0.32 nM in the series filed under Rattus norvegicus [1] and 374 nM in the series with IMR-32. The half-life in series [2] was 106 h.

As for `CC[C@@]1(O)C(=O)OCc2c1cc1n(c2=O)Cc2cc3ccccc3nc2-1` [CAMPTOTHECIN], the figures for the 50% inhibitory concentration (IC50) entry in the series filed under Rattus norvegicus [3] and against Somatostatin receptor were “Not Active” and 2.21 nM, respectively.

Regarding `CCCC[C@H](NC(=O)[C@@H](CO)NC(=O)CN(CCO)C(=O)O[C@]1(CC)C(=O)OCc2c1cc1n(c2=O)Cc2cc3ccccc3nc2-1)C(=O)N[C@H](Cc1ccc(O)cc1)C(=O)N[C@H](CO)C(=O)N[C@@H]1CSSC[C@H](C(=O)N[C@H](C(N)=O)[C@@H](C)O)NC(=O)[C@H]([C@@H](C)O)NC(=O)[C@H](CCCN)NC(=O)[C@@H](Cc2c[nH]c3ccccc23)NC(=O)[C@H](Cc2ccccc2)NC1=O`, the values for the IC50 in the series filed under Rattus norvegicus [1] and at Somatostatin receptor were 0.49 nM and greater than 1000 nM, respectively.

Take `CCCC[C@H](NC(=O)[C@@H](CO)NC(=O)CN(CCN(C)C)C(=O)O[C@]1(CC)C(=O)OCc2c1cc1n(c2=O)Cc2cc3ccccc3nc2-1)C(=O)N[C@H](Cc1ccc(O)cc1)C(=O)N[C@H](CO)C(=O)N[C@@H]1CSSC[C@H](C(=O)N[C@H](C(N)=O)[C@@H](C)O)NC(=O)[C@H]([C@@H](C)O)NC(=O)[C@H](CCCN)NC(=O)[C@@H](Cc2c[nH]c3ccccc23)NC(=O)[C@H](Cc2ccccc2)NC1=O`: the IC50 in the series filed under Rattus norvegicus [1] was found to be 0.3 nM; against Somatostatin receptor, 571 nM. The molecule further gave a half-life in series [2] of 59 h.

Consider `CCCC[C@H](NC(=O)[C@@H](CO)NC(=O)CN(CCNC)C(=O)O[C@]1(CC)C(=O)OCc2c1cc1n(c2=O)Cc2cc3ccccc3nc2-1)C(=O)N[C@H](Cc1ccc(O)cc1)C(=O)N[C@H](CO)C(=O)N[C@@H]1CSSC[C@H](C(=O)N[C@H](C(N)=O)[C@@H](C)O)NC(=O)[C@H]([C@@H](C)O)NC(=O)[C@H](CCCN)NC(=O)[C@@H](Cc2c[nH]c3ccccc23)NC(=O)[C@H](Cc2ccccc2)NC1=O`, for which the results for the IC50 in the series listed under Rattus norvegicus [1] and at Somatostatin receptor were 0.27 nM and 54.2 nM, respectively. Besides, the half-life in series [4] is 123 h; in series [2], 18 h.

With `CCCC[C@H](NC(=O)[C@@H](CO)NC(=O)CN(CCN)C(=O)Oc1cc(/C=C\c2cc(OC)c(OC)c(OC)c2)ccc1OC)C(=O)N[C@H](Cc1ccc(O)cc1)C(=O)N[C@H](CO)C(=O)N[C@@H]1CSSC[C@H](C(=O)N[C@H](C(N)=O)[C@@H](C)O)NC(=O)[C@H]([C@@H](C)O)NC(=O)[C@H](CCCN)NC(=O)[C@@H](Cc2c[nH]c3ccccc23)NC(=O)[C@H](Cc2ccccc2)NC1=O`, the IC50 turned out to be 0.31 nM in the series filed under Rattus norvegicus [1] and 2.79 nM at Somatostatin receptor. Moreover, the half-life is 31 h in series [4] and 4 h in series [2].

A word on the IC50: it is the concentration needed to halve the response being measured. Read a high IC50 as a need for much substance. By half-life is commonly meant how long it takes for the measured level to halve. A high value points to slow loss.
